Measurements of several laboratories.
Each line is one published result; the experiments were not run side by side. ≈ marks a conversion by molar mass, not a printed value.

O=[N+]([O-])C1=Cc2ccccc2OC1c1cccc(OCc2ccc([N+](=O)[O-])cc2)c1 (stereo not drawn)
IC50 (Leishmania tropica; parasite growth; THP-1; 72 h, intracellular, amastigote): 144 µg/mL

CCOC(=O)C1=C(CN2CCN(Cc3ccccc3B(O)O)CC2)NC(c2nccs2)=NC1c1ccc(F)cc1Br (stereo not drawn)
EC50 (Hepatitis B virus; viral replication, inhibitor, qPCR; HepDES19; 72 h): 1.47 µM

COc1ccc(C2Oc3ccccc3C=C2[N+](=O)[O-])cc1 (stereo not drawn)
IC50 (Leishmania tropica; parasite growth; THP-1; 72 h, intracellular, amastigote): 150 µg/mL

Cc1ccc(N=Nc2c(N)nn3c(-c4ccco4)cc(-c4ccc(OCc5ccccc5)cc4)nc23)cc1
MFC (Saccharomyces cerevisiae; microbial killing, broth dilution; ATCC9763): 62.5 µg/mL (≈ 125 µM)

O=[N+]([O-])C1=Cc2ccccc2OC1c1ccccc1OCc1ccccc1Cl (stereo not drawn)
IC50 (Leishmania tropica; parasite growth; THP-1; 72 h, intracellular, amastigote): 171 µg/mL

COc1ccc(N=Nc2c(N)nn3c(-c4ccc(Cl)cc4Cl)cc(-c4ccc(OCc5ccccc5)cc4)nc23)cc1
MFC (Saccharomyces cerevisiae; microbial killing, broth dilution; ATCC9763): 500 µg/mL (≈ 840 µM)

Cc1ccc(C2Oc3ccccc3C=C2[N+](=O)[O-])cc1 (stereo not drawn)
IC50 (Leishmania tropica; parasite growth; THP-1; 72 h, intracellular, amastigote): 164 µg/mL

COc1ccc(N=Nc2c(N)nn3c(-c4ccc(C)cc4)cc(-c4ccc(OCc5ccccc5)cc4)nc23)cc1
MIC (Saccharomyces cerevisiae; microbial growth, broth dilution; ATCC9763): 31.3 µg/mL (≈ 57.9 µM)

CCOC(=O)C1=C(CN2CCN(Cc3cccc(B4OC(C)(C)C(C)(C)O4)c3)CC2)NC(c2nccs2)=NC1c1ccc(F)cc1Br (stereo not drawn)
EC50 (Hepatitis B virus; viral replication, inhibitor, qPCR; HepDES19; 72 h): 1.3 µM

C[C@@H]1[C@H](O)[C@@H](C)/C=C/C=C/C=C/C=C/C=C/C=C/C=C/[C@H](O[C@@H]2O[C@H](C)[C@@H](O)[C@H](N)[C@@H]2O)C[C@@H]2O[C@](O)(C[C@@H](O)C[C@@H](O)[C@H](O)CC[C@@H](O)C[C@@H](O)CC(=O)O[C@H]1C)C[C@H](O)[C@H]2C(=O)O
MIC (Saccharomyces cerevisiae; microbial growth, broth dilution; BY4741; 48 h): 0.25 µg/mL (≈ 0.271 µM)

O=[N+]([O-])C1=Cc2ccccc2OC1c1ccccc1Cl (stereo not drawn)
IC50 (Leishmania tropica; parasite growth; THP-1; 72 h, intracellular, amastigote): 164 µg/mL

CNC(=S)NN=Cc1ccc(C)cc1
IC50 (Leishmania tropica; parasite growth, MTT; 72 h, promastigote): 1050 µM

CCOC(=O)C1=C(CN2CCCC2C(=O)Nc2cccc(B(O)O)c2)NC(c2nccs2)=NC1c1ccc(F)cc1Br (stereo not drawn)
EC50 (Hepatitis B virus; viral replication, inhibitor, qPCR; HepDES19; 72 h): 0.47 µM

Cc1ccc(N=Nc2c(N)nn3c(-c4ccc(C)cc4)cc(-c4ccc(OCc5ccccc5)cc4)nc23)cc1
MFC (Saccharomyces cerevisiae; microbial killing, broth dilution; ATCC9763): 250 µg/mL (≈ 477 µM)

O=[N+]([O-])C1=Cc2ccccc2OC1c1cccc(Cl)c1 (stereo not drawn)
IC50 (Leishmania tropica; parasite growth; THP-1; 72 h, intracellular, amastigote): 151 µg/mL

S=C(NN=Cc1ccc(Br)cc1)Nc1cccnc1
IC50 (Leishmania tropica; parasite growth, MTT; 72 h, promastigote): 551 µM

COc1ccc(N=Nc2c(N)nn3c(-c4ccco4)cc(-c4ccc(OCc5ccccc5)cc4)nc23)cc1
MIC (Saccharomyces cerevisiae; microbial growth, broth dilution; ATCC9763): 62.5 µg/mL (≈ 121 µM)

OC(Cn1cncn1)(Cn1cncn1)c1ccc(F)cc1F
MIC (Saccharomyces cerevisiae; microbial growth, broth dilution; BY4741; 48 h): 4 µg/mL (≈ 13.1 µM)

CNC(=S)NN=Cc1ccc(OC)c(OC)c1
IC50 (Leishmania tropica; parasite growth, MTT; 72 h, promastigote): 258 µM

CC(=O)N1CCN(c2ccc(OCC3COC(Cn4ccnc4)(c4ccc(Cl)cc4Cl)O3)cc2)CC1 (stereo not drawn)
MFC (Saccharomyces cerevisiae; microbial killing, broth dilution; ATCC9763): 15.6 µg/mL (≈ 29.4 µM)

COc1ccc(C=NNC(=S)Nc2cccnc2)cc1
IC50 (Leishmania tropica; parasite growth, MTT; 72 h, promastigote): 642 µM

CCOC(=O)C1=C(CN2CCCC2C(=O)Nc2ccc(B3OC(C)(C)C(C)(C)O3)cc2)NC(c2nccs2)=NC1c1ccc(F)cc1Br (stereo not drawn)
EC50 (Hepatitis B virus; viral replication, inhibitor, qPCR; HepDES19; 72 h): 0.37 µM

Fc1ccc(C=NNC(=S)Nc2cccnc2)cc1
IC50 (Leishmania tropica; parasite growth; J774.A1; 72 h, intracellular, amastigote): 201 µM

CCOC(=O)C1=C(CN2CCC(C(=O)Nc3ccccc3B(O)O)C2)NC(c2nccs2)=NC1c1ccc(F)cc1Br (stereo not drawn)
EC50 (Hepatitis B virus; viral replication, inhibitor, qPCR; HepDES19; 72 h): 1.97 µM

O=[N+]([O-])C1=Cc2ccccc2OC1c1ccccc1Br (stereo not drawn)
IC50 (Leishmania tropica; parasite growth; THP-1; 72 h, intracellular, amastigote): 154 µg/mL

CCOC(=O)C1=C(CN2CCCC2C(=O)Nc2cccc(B3OC(C)(C)C(C)(C)O3)c2)NC(c2nccs2)=NC1c1ccc(F)cc1Br (stereo not drawn)
EC50 (Hepatitis B virus; viral replication, inhibitor, qPCR; HepDES19; 72 h): 0.37 µM

COc1ccc(C=NNC(=S)Nc2cccnc2)cc1OC
IC50 (Leishmania tropica; parasite growth; J774.A1; 72 h, intracellular, amastigote): > 1000 µM

Cc1ccc(-c2cc(-c3ccc(OCc4ccccc4)cc3)nc3c(N=Nc4ccc(F)cc4)c(N)nn23)cc1
MFC (Saccharomyces cerevisiae; microbial killing, broth dilution; ATCC9763): 125 µg/mL (≈ 236 µM)

CNC(=S)NN=Cc1ccc(Br)cc1
IC50 (Leishmania tropica; parasite growth, MTT; 72 h, promastigote): 92.3 µM

Cc1ccc(N=Nc2c(N)nn3c(-c4ccc(Cl)cc4Cl)cc(-c4ccc(OCc5ccccc5)cc4)nc23)cc1
MIC (Saccharomyces cerevisiae; microbial growth, broth dilution; ATCC9763): 31.3 µg/mL (≈ 54 µM)

CCCCN1CN(CC(=O)O)CSC1=S
IC50 (Leishmania tropica; parasite growth, MTT; 48 h, promastigote): 94.1 µM

C[C@@H]1[C@H](O)[C@@H](C)/C=C/C=C/C=C/C=C/C=C/C=C/C=C/[C@H](O[C@@H]2O[C@H](C)[C@@H](O)[C@H](N)[C@@H]2O)C[C@@H]2O[C@](O)(C[C@@H](O)C[C@@H](O)[C@H](O)CC[C@@H](O)C[C@@H](O)CC(=O)O[C@H]1C)C[C@H](O)[C@H]2C(=O)O
IC50 (Leishmania tropica; parasite growth, MTT; 72 h, promastigote): 17.9 µM

CCOC(=O)C1=C(CN2CCC[C@@H]2C(=O)Nc2ccc(B(O)O)cc2)NC(c2nccs2)=N[C@@H]1c1ccc(F)cc1Br
EC50 (Hepatitis B virus; viral replication, inhibitor, qPCR; HepDES19; 72 h): 3.93 µM
